Source: ChEMBL document CHEMBL1138747, “Synthesis and structure--activity relationship in a class of indolebutylpiperazines as dual 5-HT(1A) receptor agonists and serotonin reuptake inhibitors” (J Med Chem, 2004)
Values joined by “and” are separate entries in the source; they are usually repeats but may differ in a detail not shown here. Identical values can stand only once.

Tests used:
[1] = Inhibition of histamine H2 receptor
[2] = molecular target: T1, Serotonin 3 (5-HT3) receptor (Rattus norvegicus, UniProt P35563+Q9JJ16); assay: Inhibition against rat hydroxytryptamine 3 receptor; type: protein-complex assay
T1 sequence (P35563 whole entry): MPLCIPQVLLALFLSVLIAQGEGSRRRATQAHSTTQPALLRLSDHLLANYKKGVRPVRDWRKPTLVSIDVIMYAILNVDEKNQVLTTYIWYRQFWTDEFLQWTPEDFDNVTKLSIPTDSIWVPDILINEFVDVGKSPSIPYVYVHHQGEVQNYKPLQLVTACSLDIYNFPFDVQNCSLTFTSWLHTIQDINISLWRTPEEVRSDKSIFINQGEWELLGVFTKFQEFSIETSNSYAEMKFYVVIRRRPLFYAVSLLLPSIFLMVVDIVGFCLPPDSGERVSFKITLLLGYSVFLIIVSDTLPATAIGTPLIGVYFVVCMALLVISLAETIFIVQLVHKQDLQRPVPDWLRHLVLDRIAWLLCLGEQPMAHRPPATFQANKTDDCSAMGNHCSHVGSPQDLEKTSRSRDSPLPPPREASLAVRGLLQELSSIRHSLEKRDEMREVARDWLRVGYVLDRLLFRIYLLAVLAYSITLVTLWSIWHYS
T1 sequence (Q9JJ16 whole entry): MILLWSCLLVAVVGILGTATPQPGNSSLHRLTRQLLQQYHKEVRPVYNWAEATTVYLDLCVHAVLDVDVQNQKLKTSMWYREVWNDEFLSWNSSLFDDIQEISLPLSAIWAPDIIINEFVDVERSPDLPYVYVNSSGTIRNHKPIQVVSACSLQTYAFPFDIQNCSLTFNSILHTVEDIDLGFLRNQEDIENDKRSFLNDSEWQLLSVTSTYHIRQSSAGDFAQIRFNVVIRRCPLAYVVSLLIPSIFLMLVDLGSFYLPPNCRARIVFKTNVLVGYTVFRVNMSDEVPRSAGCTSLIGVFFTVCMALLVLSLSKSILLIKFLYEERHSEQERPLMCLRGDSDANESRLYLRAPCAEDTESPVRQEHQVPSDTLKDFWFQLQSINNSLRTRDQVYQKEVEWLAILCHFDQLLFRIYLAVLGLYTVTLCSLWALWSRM

[3] = molecular target: T2, Adrenergic receptor alpha-1 (Homo sapiens, UniProt P35348+P25100+P35368); assay: Inhibition of alpha-1-adrenergic receptor; type: protein assay
T2 sequence (P35348 whole entry): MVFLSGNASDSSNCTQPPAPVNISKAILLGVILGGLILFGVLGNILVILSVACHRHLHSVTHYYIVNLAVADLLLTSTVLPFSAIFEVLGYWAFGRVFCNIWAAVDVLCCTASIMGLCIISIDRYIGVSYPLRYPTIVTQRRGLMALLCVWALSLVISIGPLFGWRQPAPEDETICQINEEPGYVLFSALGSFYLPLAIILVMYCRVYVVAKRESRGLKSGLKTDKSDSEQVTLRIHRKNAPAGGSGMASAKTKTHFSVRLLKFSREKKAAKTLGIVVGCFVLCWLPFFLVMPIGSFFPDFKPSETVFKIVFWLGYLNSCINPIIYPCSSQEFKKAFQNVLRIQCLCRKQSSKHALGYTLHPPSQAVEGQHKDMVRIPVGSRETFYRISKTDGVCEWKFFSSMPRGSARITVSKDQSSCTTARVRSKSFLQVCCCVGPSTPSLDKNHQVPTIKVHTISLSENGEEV
T2 sequence (P25100 whole entry): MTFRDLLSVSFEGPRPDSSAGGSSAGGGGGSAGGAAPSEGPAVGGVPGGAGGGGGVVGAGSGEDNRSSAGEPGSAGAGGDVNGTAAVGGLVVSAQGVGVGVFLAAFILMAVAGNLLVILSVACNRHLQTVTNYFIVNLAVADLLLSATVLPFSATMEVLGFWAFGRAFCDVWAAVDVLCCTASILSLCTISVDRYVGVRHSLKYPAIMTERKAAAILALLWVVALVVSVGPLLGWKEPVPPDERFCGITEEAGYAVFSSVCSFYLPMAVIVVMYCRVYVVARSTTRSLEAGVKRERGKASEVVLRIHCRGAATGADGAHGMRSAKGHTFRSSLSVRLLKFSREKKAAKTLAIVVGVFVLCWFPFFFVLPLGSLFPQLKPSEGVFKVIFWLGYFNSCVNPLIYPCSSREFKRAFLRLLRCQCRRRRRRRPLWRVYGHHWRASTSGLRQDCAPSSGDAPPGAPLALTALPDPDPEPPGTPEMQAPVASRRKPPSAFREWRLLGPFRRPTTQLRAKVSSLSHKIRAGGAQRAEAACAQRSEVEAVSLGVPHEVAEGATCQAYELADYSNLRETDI
T2 sequence (P35368 whole entry): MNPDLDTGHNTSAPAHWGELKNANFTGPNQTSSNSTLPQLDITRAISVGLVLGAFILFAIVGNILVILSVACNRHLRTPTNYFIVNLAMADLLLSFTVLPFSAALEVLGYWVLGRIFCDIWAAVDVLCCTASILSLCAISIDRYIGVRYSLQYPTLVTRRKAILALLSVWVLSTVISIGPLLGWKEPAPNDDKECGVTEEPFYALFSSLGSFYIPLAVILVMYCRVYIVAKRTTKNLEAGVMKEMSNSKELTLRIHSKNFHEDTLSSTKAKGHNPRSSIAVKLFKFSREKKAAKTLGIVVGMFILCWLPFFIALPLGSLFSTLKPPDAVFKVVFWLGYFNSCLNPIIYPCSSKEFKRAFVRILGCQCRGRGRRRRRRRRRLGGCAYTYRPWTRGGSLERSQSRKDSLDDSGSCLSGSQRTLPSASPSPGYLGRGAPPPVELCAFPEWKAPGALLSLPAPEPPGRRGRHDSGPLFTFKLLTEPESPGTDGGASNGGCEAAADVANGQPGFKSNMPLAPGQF

[4] = molecular target: D(2) dopamine receptor (Rattus norvegicus, UniProt P61169); assay: Displacement of [3H]spiperone from dopamine D2 receptor of rat striatal membranes; type: cell membranes, Membrane
D(2) dopamine receptor, sequence (P61169 whole entry): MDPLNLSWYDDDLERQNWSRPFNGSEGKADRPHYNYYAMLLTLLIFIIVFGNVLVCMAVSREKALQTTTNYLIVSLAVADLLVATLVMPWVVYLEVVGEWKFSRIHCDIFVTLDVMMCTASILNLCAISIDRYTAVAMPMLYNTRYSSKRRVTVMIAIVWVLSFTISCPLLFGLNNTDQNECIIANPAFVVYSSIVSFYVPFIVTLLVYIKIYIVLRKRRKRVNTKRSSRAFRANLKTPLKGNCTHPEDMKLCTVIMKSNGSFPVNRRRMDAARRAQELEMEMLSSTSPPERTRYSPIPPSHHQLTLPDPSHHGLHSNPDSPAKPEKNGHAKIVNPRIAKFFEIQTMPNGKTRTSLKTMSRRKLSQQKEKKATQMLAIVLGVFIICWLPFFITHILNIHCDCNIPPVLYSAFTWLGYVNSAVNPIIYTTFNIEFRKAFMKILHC
In short: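 IC50 from 5–10 compound concentrations, each in triplicate, taken as the concentration (nM) giving 50% inhibition of specific radioligand binding.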

[5] = Inhibition of kappa opioid receptor

## N#Cc1ccc2[nH]cc(CCCCN3CCN(c4ccc5oc(C(N)=O)cc5c4)CC3)c2c1 [VILAZODONE]
[1]
  IC50: > 1000 nM
[2]
  IC50: 4.3 µM
[3]
  IC50: 1980 nM
[4]
  IC50: 95 nM and 666 nM
[5]
  IC50: > 1000 nM
